ChEMBL document CHEMBL4368937, “Design, synthesis and biological evaluation of low molecular weight CXCR4 ligands” (Bioorg Med Chem, 2019)

Key:
[1] = system: Human immunodeficiency virus 1; experiment: Antiviral activity against X4 tropic HIV-1 NL4-3 infected in human MT4 cells assessed as protection against virus-induced cytopathic effect in absence of ZnCl2 after 5 days by MTT assay; format: functional, organism-based; conditions: Human immunodeficiency virus 1, NL4-3, MT4, 120 h
Summary of the method: (§1)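 Protection of MT-4 cells from X4 HIV-1 NL4-3 cytopathicity. Infected cells (MOI 0.001, 2.0 × 10^4 cells/well) received graded compound concentrations, without or with ZnCl2 (10 eq), for 5 days at 37 °C. Viable cells were counted by MTT. EC50 is the concentration giving 50% protection; mean of at least three independent experiments.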

[2] = Cytotoxicity against human MT4 cells in absence of ZnCl2; format: cell-based
[3] = target: T1, C-X-C chemokine receptor type 4 (Homo sapiens, UniProt P61073); experiment: Competitive inhibition of TAMRAAc-TZ14011 binding to CXCR4 (unknown origin) expressed in CHO cells at 1 uM in absence of ZnCl2 by NanoBRET assay relative to control; format: cell-based
Summary of the method: (§2)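 Single-point competition in CHO cells stably expressing N-terminally Nluc-tagged CXCR4 (5 x 10^4 cells, seeded 24 h earlier at 37 °C, 5% CO2, medium then replaced with OptiMEM). Cells were incubated with 10 nM TAMRA-Ac-TZ14011 plus 1 µM compound, without or with 10 µM ZnCl2 (10 eq), for 1 h at 25 °C. Furimazine was added and BRET read as acceptor (>610 nm) over donor (460 nm). Inhibition is relative to no compound and to excess Ac-TZ14011; mean ± SEM, n = 3.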

[4] = system: Human immunodeficiency virus 1; experiment: Antiviral activity against X4 tropic HIV-1 NL4-3 infected in human MT4 cells assessed as protection against virus-induced cytopathic effect in presence of ZnCl2 after 5 days by MTT assay; format: functional, organism-based; conditions: Human immunodeficiency virus 1, NL4-3, MT4, 120 h; summary of the method: as §1
[5] = target: T1, C-X-C chemokine receptor type 4; experiment: Competitive inhibition of TAMRAAc-TZ14011 binding to CXCR4 (unknown origin) expressed in CHO cells at 1 uM in presence of ZnCl2 by NanoBRET assay relative to control; format: cell-based; summary of the method: as §2
[6] = target: T1, C-X-C chemokine receptor type 4; experiment: Competitive inhibition of [125I]-CXCL12 binding to CXCR4 in human Jurkat cells at 1 uM in absence of ZnCl2 after 2 hrs by gamma counting analysis relative to control; format: cell-based
[7] = system: Human immunodeficiency virus 1; experiment: Antiviral activity against R5 tropic HIV-1 NL(AD8) infected in human MT4 cells assessed as protection against virus-induced cytopathic effect at 10 uM in absence of ZnCl2 after 5 days by MTT assay; format: functional; conditions: Human immunodeficiency virus 1, NL(AD8), MT4, 120 h
[8] = system: Human immunodeficiency virus 1; experiment: Antiviral activity against R5 tropic HIV-1 NL(AD8) infected in human MT4 cells assessed as protection against virus-induced cytopathic effect at 10 uM in presence of ZnCl2 after 5 days by MTT assay; format: functional; conditions: Human immunodeficiency virus 1, NL(AD8), MT4, 120 h
[9] = target: T1, C-X-C chemokine receptor type 4; experiment: Competitive inhibition of [125I]-CXCL12 binding to CXCR4 in human Jurkat cells at 1 uM in presence of ZnCl2 after 2 hrs by gamma counting analysis relative to control; format: cell-based
[10] = target: T1, C-X-C chemokine receptor type 4; experiment: Competitive inhibition of TAMRAAc-TZ14011 binding to CXCR4 (unknown origin) expressed in CHO cells in presence of ZnCl2 by NanoBRET assay relative to control; format: cell-based
Summary of the method: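 Cells were incubated with 10 nM TAMRA-Ac-TZ14011 and compound plus ZnCl2 (10 eq). Furimazine was added and BRET ratio taken as >610 nm over 460 nm emission. Inhibition is scaled between no compound and excess Ac-TZ14011.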

T1 sequence (P61073 whole entry): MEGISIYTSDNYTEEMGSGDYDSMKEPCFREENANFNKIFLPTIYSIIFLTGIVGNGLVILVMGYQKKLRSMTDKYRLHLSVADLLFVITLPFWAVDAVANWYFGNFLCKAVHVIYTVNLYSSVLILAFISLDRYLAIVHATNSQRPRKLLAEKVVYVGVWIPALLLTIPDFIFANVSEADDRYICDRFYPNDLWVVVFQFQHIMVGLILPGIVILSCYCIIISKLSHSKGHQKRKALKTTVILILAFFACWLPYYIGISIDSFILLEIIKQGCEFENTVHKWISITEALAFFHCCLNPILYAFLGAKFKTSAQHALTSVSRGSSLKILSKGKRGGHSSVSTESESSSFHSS

| Compound | inhibition [3] [%] | inhibition [5] [%] | inhibition [6] [%] | inhibition [9] [%] | IC50 [10] [nM] | EC50 [1] [nM] | CC50 [2] [nM] | EC50 [4] [nM] | inhibition at 10 µM [7] [%] | inhibition at 10 µM [8] [%] |
| --- | --- | --- | --- | --- | --- | --- | --- | --- | --- | --- |
| c1ccc(CN(Cc2ccc3c(c2)-c2cc(CN4CCCNCCNCCCNCC4)ccc2OCCO3)Cc2ccccn2)nc1 | 47.8 | 89 | 48.7 | 119 |  | 1900 | > 10000 | 970 | < 30 | < 30 |
| c1ccc(CN(Cc2ccnc(-c3cccc(CN4CCCNCCNCCCNCC4)c3)c2)Cc2ccccn2)nc1 | 47.6 | 93.4 | 63 | 84.7 | 3.5 | 170 | > 10000 | 28 | < 30 | < 30 |
| c1ccc(CN(Cc2ccccn2)Cc2ccccc2-c2ccccc2CN2CCCNCCNCCCNCC2)nc1 | 79.8 | 99 | 90.4 | 74.1 |  | 1000 | > 10000 | 5800 | < 30 | < 30 |
| c1ccc(CN(Cc2cccc(-c3ccccc3CN3CCCNCCNCCCNCC3)c2)Cc2ccccn2)nc1 | 44.4 | 83.1 | 46.1 | 116 |  | 4200 | > 10000 | 1100 | < 30 | < 30 |
| c1ccc(CN(Cc2ccc3c(c2)-c2cc(CN4CCCNCCNCCCNCC4)ccc2OCO3)Cc2ccccn2)nc1 | 43.5 | 88.5 | 54.4 | 95.6 |  | 800 | > 10000 | 870 | < 30 | < 30 |
| c1ccc(CN(Cc2ccc3c(c2)-c2cc(CN4CCCNCCNCCCNCC4)ccc2OCCCO3)Cc2ccccn2)nc1 | 50.4 | 81.8 | 32.5 | 97.1 |  | 580 | > 10000 | 300 | < 30 | < 30 |
| c1ccc(CN(Cc2ccc3nc(CN4CCCNCCNCCCNCC4)ccc3c2)Cc2ccccn2)nc1 | 81.1 | 101 | 81 | 110 |  | > 970 | > 10000 | 5500 |  |  |
| c1ccc(CN(Cc2ccc3c(c2)-c2cc(CN4CCCNCCNCCCNCC4)ccc2OCCCCO3)Cc2ccccn2)nc1 | 54.5 | 78.9 | 57.3 | 78.4 |  | 670 | > 10000 | 280 | < 30 | < 30 |
| c1ccc(CN(Cc2ccnc(-c3cc(CN4CCCNCCNCCCNCC4)ccn3)c2)Cc2ccccn2)nc1 | 88.5 | 92.2 | 100 | 99.2 |  | 920 | > 10000 | 200 | < 30 | < 30 |

Further lines, with some results ahead:

| inhibition [3] [%] | inhibition [5] [%] | inhibition [6] [%] | inhibition [9] [%] | IC50 [10] [nM] | Compound | EC50 [1] [nM] | CC50 [2] [nM] | EC50 [4] [nM] | inhibition at 10 µM [7] [%] | inhibition at 10 µM [8] [%] |
| --- | --- | --- | --- | --- | --- | --- | --- | --- | --- | --- |
| 89.7 | 78.2 | 10.9 | 101 |  | c1ccc(CN(Cc2ccc(-c3cccc(CN4CCCNCCNCCCNCC4)c3)cc2)Cc2ccccn2)nc1 | 800 | > 10000 | 1100 | < 30 | < 30 |
| 35.6 | 105 | 38.3 | 119 |  | c1ccc(CN(Cc2cccc(-c3ccc(CN4CCCNCCNCCCNCC4)cc3)c2)Cc2ccccn2)nc1 | 3100 | > 10000 | 1000 | < 30 | < 30 |
| 52.6 | 83.1 | 54.9 | 91.6 | 5.7 | c1ccc(CN(Cc2ccc(-c3ccccc3CN3CCCNCCNCCCNCC3)cc2)Cc2ccccn2)nc1 | 40 | > 10000 | 21 | < 30 | 58 |
| 31.9 | 93.9 | 41.4 | 88.5 | 4.5 | c1ccc(CN(Cc2ccc(-c3ncccc3CN3CCCNCCNCCCNCC3)cc2)Cc2ccccn2)nc1 | 110 | > 10000 | 61 | < 30 | < 30 |
| 79.7 | 92.6 | 39.2 | 89.7 |  | c1ccc(CN(Cc2ccnc(-c3ccc(CN4CCCNCCNCCCNCC4)cc3)c2)Cc2ccccn2)nc1 | 140 | > 10000 | 45 | < 30 | < 30 |
| 75.3 | 94.4 | 68.6 | 98.7 |  | c1ccc(CN(Cc2ccc(-c3ccc(CN4CCCNCCNCCCNCC4)cn3)nc2)Cc2ccccn2)nc1 | 680 | > 10000 | 900 | < 30 | < 30 |
| 89.1 | 102 | 27 | 105 |  | c1ccc(CN(Cc2ccc(-c3ccc(CN4CCCNCCNCCCNCC4)cc3)nc2)Cc2ccccn2)nc1 | 590 | > 10000 | 130 | < 30 | < 30 |
| 56 | 102 | 41.9 | 100 | 7.9 | c1ccc(CN(Cc2ccccn2)Cc2ccccc2-c2cccc(CN3CCCNCCNCCCNCC3)c2)nc1 | 40 | > 10000 | 13 | < 30 | < 30 |
| 40.4 | 88.4 | 46.6 | 105 |  | c1ccc(CN(Cc2cccc(-c3cccc(CN4CCCNCCNCCCNCC4)c3)c2)Cc2ccccn2)nc1 | 750 | > 10000 | 980 | < 30 | < 30 |
| 51.1 | 87.9 | 33.9 | 85.5 |  | c1ccc(CN(Cc2ccc(-c3ccc(CN4CCCNCCNCCCNCC4)cc3)cc2)Cc2ccccn2)nc1 | 780 | 4800 | 1000 | < 30 | < 30 |
| 64.6 | 87.5 | 79.9 | 84.1 |  | c1ccc(CN(Cc2ccccn2)Cc2ccccc2-c2ccc(CN3CCCNCCNCCCNCC3)cc2)nc1 | 2600 | > 10000 | 890 | < 30 | < 30 |
| 82.1 | 84.8 | 83.5 | 87.5 |  | c1ccc(CN(Cc2ccc3ccc(CN4CCCNCCNCCCNCC4)cc3c2)Cc2ccccn2)nc1 | 790 | > 10000 | 1100 | < 30 | < 30 |
